This is an account of results in ChEMBL document CHEMBL1135727, “Selective antagonists at group I metabotropic glutamate receptors: synthesis and molecular pharmacology of 4-aryl-3-isoxazolol amino acids” (J Med Chem, 2002).

Bounds are passed on as bounds.

Assay [1] addresses Metabotropic glutamate receptor 2 (Rattus norvegicus, UniProt P31421). Nature of the assay: The compound was tested for the receptor binding affinity at Metabotropic glutamate receptor 2 using established second messenger assay systems. Summed up:
(§1)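 Receptors were expressed in CHO cells: mGluR1α, mGluR2, mGluR4a and mGluR5a. Functional read-outs were PI hydrolysis (1.8 × 10^6 cells seeded 2 days before) or cyclic AMP formation (1.0 × 10^6 cells seeded 2 days before). Agonist and antagonist activity was tested at 1 mM unless stated otherwise. Ki was derived from IC50 via the Cheng–Prusoff equation.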

The target in assay [2] is Metabotropic glutamate receptor 5 (Rattus norvegicus, UniProt P31424). Briefly: The compound was tested for the receptor binding affinity at Metabotropic glutamate receptor 5 using established second messenger assay systems. The method, boiled down:
as §1

Assay [3] concerns the target Metabotropic glutamate receptor 4 (Rattus norvegicus, UniProt P31423). Nature of the assay: The compound was tested for the receptor binding affinity at Metabotropic glutamate receptor 4 using established second messenger assay systems. The method, boiled down: as §1
Assay [4] has as its target T1, Glutamate receptor ionotropic, AMPA (Rattus norvegicus, UniProt P19490+P19491+P19492+P19493). Briefly: Concentration which causes 50% reduction in receptor binding affinity against Ionotropic glutamate receptor AMPA using [3H]AMPA.
Another assay addresses Glutamate NMDA receptor. Briefly: Concentration which causes 50% reduction in receptor binding affinity against N-methyl-D-aspartate glutamate receptor (NMDA) using [3H]CPP. The format is protein-complex assay.
Assay [5] has as its target Glutamate receptor ionotropic, kainate 1 (Rattus norvegicus, UniProt P22756). Nature of the assay: Concentration which causes 50% reduction in receptor binding affinity against Ionotropic glutamate receptor ionotropic kainate using [3H]-kainic acid.
For assay [6], the species on record is Rattus norvegicus. Briefly: Electropharmacology measured as antagonist effects in the rat cortical wedge model. In kind it is functional.
Assay [7] addresses Metabotropic glutamate receptor 1 (Rattus norvegicus, UniProt P23385). Nature of the assay: The compound was tested for the receptor binding affinity at Metabotropic glutamate receptor 1 using established second messenger assay systems. The method, boiled down: as §1
Assay [8] has as its target T1, Glutamate receptor ionotropic, AMPA. Briefly: Concentration which causes 50% reduction in receptor binding affinity against Ionotropic glutamate receptor AMPA using [3H]AMPA. The format is protein-complex assay.
The species named for assay [9] is Rattus norvegicus. Briefly: Electropharmacology measured as agonist effects in the rat cortical wedge model. In kind it is functional.

Metabotropic glutamate receptor 1, sequence (P23385 whole entry): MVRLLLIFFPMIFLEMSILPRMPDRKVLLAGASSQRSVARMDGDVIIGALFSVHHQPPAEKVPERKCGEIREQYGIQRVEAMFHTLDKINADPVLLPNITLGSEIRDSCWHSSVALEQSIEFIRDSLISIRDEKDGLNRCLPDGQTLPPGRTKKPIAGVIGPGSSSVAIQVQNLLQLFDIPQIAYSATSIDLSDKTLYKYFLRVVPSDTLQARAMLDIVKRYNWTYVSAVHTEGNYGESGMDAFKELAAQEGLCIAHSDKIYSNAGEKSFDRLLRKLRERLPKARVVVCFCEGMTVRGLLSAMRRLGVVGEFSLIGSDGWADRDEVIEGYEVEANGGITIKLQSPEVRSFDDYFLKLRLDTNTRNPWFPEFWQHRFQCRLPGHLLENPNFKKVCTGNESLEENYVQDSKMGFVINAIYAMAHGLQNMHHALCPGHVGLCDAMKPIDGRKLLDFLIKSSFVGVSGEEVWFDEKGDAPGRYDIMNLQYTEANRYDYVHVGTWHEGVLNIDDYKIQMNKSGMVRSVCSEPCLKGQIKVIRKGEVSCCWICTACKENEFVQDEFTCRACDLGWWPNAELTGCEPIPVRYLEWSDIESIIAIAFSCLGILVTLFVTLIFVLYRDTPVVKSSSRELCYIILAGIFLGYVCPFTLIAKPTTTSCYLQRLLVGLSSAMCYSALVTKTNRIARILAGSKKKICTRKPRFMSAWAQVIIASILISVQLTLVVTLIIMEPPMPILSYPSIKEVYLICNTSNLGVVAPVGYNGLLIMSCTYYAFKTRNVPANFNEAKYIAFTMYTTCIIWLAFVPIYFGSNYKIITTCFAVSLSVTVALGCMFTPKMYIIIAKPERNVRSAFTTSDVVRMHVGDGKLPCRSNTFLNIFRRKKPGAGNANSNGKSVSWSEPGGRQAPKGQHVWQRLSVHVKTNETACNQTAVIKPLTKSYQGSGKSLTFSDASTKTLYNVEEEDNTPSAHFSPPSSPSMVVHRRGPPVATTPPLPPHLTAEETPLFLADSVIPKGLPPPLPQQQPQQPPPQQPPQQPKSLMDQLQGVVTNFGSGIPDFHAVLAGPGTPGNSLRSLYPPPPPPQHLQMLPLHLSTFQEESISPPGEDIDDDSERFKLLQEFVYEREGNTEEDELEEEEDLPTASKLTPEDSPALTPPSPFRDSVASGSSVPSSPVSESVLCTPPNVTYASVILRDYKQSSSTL
Glutamate receptor ionotropic, kainate 1, sequence (P22756 whole entry): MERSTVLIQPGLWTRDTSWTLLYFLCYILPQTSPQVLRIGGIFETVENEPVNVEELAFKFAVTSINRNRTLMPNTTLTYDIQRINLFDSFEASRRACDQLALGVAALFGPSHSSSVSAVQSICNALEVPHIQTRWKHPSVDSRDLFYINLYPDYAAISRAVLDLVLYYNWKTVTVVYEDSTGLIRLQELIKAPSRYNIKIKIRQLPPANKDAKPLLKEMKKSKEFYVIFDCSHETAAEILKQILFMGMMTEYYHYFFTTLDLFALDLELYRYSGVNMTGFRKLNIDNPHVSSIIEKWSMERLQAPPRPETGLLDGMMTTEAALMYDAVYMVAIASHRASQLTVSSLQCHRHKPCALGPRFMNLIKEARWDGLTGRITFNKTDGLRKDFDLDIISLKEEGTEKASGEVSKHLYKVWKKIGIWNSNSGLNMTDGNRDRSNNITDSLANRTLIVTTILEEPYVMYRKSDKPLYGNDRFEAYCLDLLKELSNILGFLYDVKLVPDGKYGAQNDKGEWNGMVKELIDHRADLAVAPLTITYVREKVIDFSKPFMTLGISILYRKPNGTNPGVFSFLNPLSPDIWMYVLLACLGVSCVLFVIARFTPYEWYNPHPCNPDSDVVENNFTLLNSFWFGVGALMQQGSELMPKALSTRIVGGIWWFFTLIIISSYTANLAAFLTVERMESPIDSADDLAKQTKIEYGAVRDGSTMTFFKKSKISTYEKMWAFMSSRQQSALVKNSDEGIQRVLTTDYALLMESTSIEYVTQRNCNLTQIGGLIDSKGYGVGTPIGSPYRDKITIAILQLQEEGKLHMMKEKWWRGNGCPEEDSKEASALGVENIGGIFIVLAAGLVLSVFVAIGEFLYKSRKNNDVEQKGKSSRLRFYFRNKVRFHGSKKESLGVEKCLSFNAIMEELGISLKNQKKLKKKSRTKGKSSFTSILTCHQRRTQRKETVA
Metabotropic glutamate receptor 5, sequence (P31424 whole entry): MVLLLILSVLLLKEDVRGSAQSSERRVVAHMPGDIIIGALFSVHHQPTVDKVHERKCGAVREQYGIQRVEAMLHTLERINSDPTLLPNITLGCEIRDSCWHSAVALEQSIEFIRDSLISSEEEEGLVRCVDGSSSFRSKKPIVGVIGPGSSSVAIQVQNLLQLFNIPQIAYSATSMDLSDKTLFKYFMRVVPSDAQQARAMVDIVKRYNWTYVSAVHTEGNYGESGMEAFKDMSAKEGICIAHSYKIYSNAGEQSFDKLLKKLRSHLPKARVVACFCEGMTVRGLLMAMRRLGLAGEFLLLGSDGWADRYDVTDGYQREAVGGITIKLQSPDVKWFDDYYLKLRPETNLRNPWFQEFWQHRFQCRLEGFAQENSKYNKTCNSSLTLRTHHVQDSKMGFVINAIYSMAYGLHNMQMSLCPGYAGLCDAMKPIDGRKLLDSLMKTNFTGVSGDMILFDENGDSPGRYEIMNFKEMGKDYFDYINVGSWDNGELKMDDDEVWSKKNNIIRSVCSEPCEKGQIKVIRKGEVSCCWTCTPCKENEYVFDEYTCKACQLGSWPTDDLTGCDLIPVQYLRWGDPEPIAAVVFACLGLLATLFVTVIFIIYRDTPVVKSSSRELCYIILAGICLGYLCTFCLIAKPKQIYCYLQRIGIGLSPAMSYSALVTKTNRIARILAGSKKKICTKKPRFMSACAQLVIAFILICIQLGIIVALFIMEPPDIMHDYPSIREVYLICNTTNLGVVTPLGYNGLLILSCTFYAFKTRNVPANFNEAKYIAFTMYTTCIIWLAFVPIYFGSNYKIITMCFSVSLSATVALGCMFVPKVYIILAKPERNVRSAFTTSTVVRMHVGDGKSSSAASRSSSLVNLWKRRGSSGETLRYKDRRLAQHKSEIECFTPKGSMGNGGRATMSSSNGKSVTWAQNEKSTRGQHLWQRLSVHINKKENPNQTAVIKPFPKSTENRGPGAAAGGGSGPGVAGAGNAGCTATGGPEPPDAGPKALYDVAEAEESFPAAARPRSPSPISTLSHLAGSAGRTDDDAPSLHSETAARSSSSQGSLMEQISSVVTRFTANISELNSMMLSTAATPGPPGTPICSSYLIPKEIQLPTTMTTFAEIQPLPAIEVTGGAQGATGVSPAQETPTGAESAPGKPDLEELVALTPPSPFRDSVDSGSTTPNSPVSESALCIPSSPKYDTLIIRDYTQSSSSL
Metabotropic glutamate receptor 4, sequence (P31423 whole entry): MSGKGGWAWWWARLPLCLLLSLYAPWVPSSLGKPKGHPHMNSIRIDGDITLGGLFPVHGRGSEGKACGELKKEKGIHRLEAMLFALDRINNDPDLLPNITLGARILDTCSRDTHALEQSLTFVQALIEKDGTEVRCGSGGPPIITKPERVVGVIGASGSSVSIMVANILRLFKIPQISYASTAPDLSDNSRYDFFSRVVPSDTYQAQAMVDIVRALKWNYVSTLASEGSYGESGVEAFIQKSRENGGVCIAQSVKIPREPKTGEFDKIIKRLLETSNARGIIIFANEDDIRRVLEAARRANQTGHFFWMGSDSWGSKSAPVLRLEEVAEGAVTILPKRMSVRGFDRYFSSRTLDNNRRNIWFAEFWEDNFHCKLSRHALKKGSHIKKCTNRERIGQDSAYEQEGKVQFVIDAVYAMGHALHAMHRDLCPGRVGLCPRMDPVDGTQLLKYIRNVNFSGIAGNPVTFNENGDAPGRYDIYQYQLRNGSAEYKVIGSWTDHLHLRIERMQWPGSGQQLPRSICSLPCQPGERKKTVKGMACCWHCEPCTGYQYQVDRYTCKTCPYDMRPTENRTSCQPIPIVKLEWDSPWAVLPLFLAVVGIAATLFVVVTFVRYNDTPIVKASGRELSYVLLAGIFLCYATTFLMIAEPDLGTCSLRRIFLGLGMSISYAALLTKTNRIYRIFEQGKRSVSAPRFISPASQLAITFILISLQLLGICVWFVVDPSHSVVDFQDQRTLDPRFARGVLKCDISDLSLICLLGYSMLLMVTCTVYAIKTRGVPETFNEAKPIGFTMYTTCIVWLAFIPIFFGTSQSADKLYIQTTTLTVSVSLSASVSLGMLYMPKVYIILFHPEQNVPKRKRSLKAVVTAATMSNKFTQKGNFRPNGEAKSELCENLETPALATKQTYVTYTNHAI

`N[C@@H](Cc1o[nH]c(=O)c1-c1cccc2ccccc12)C(=O)O`: the Ki in [1] is more than 1000 µM; in [2], 62 µM; in assay [3], more than 1000 µM; in assay [7], 119 µM. For the same compound, the IC50 in assay [4] is more than 100 µM; on Glutamate NMDA receptor, more than 100 µM; in assay [5], more than 100 µM; in the assay listed under Rattus norvegicus [6], approximately 1000 µM.

With `N[C@@H](Cc1onc(O)c1-c1ccccc1O)C(=O)O`, the IC50 (in assay [8]; on Glutamate NMDA receptor; in assay [5]) was more than 100 µM in each case. Also, the Ki in [1] is more than 1000 µM; in assay [2] it was 45 µM; in assay [3], more than 1000 µM; in assay [7], 125 µM. Also, in the assay filed under Rattus norvegicus [9], the EC50 is more than 1000 µM.

As for `N[C@@H](Cc1cc(=O)[nH]o1)C(=O)O`, the Ki is more than 1000 µM in assay [1], 490 µM in assay [2], more than 1000 µM in assay [3] and 250 µM in assay [7]. The IC50 (at Glutamate NMDA receptor; in [5]) was more than 100 µM each time.

For the compound `N[C@@H](Cc1o[nH]c(=O)c1-c1ccccn1)C(=O)O`, the IC50 was 1.3 µM in assay [8], more than 100 µM at Glutamate NMDA receptor and more than 100 µM in [5]. The Ki in assay [1] was more than 1000 µM; in [2], 224 µM; in assay [3], more than 1000 µM; in assay [7] it was 396 µM. Moreover, the midpoint of the response in the assay listed under Rattus norvegicus [9], the EC50, lay at 23 µM.

On to `N[C@@H](Cc1onc(O)c1-c1cccc(O)c1)C(=O)O`, for which the values for the IC50 (in assay [8]; on Glutamate NMDA receptor; in assay [5]) were 62 µM, 42 µM and more than 100 µM, respectively. The Ki was more than 1000 µM in [1], more than 1000 µM in assay [3] and 226 µM in assay [7]. For the same compound, the EC50 in the assay listed under Rattus norvegicus [9] is 990 µM.

As for `N[C@@H](Cc1o[nH]c(=O)c1CCc1ccccc1)C(=O)O`, the IC50 in assay [8] is more than 100 µM; at Glutamate NMDA receptor, more than 100 µM; in assay [5], more than 100 µM; in the assay filed under Rattus norvegicus [6], more than 1000 µM. Moreover, the Ki is more than 1000 µM in [1], 70 µM in assay [2], more than 1000 µM in assay [3] and 92 µM in assay [7].

As to `N[C@@H](Cc1onc(O)c1-c1ccccc1)C(=O)O`, the IC50 (in [8]; on Glutamate NMDA receptor; in assay [5]) was more than 100 µM throughout. Further, the Ki is more than 1000 µM in assay [1], more than 1000 µM in assay [3] and 160 µM in assay [7]. Moreover, the midpoint of the response in the assay listed under Rattus norvegicus [9], the EC50, lay at 590 µM.

Take `N[C@@H](Cc1onc(O)c1-c1ccc(O)cc1)C(=O)O`: the IC50 is more than 100 µM in [8], 20 µM on Glutamate NMDA receptor, more than 100 µM in assay [5] and approximately 1000 µM in the assay listed under Rattus norvegicus [6]. Also, the Ki was more than 1000 µM in assay [1], 65 µM in assay [2], more than 1000 µM in assay [3] and 71 µM in assay [7].

On to `N[C@@H](Cc1onc(O)c1-c1ccc2ccccc2c1)C(=O)O`, for which the IC50 is more than 100 µM in [8], 14 µM at Glutamate NMDA receptor, more than 100 µM in [5] and 715 µM in the assay filed under Rattus norvegicus [6]. The inhibition constant (Ki) in assay [1] was more than 1000 µM; in assay [2] it was 53 µM; in assay [3], more than 1000 µM; in [7] it was 249 µM.

Usually Ki stands for the dissociation constant of the complex between target and ligand, obtained from inhibition or displacement. Low readings indicate tighter binding, high ones weaker binding. As a reminder, the IC50 is the concentration needed to halve the response being measured. A higher IC50 goes with lower potency. For orientation: EC50 means the concentration at which the effect is half-maximal.
